# Source: PubChem BioAssay
# MPTP inh: permeability transition pore inhibition. isolated mouse mitochondria, Ca2+ swelling absorbance, 30 min. inhibition, % at 10 µM. 360,000 compounds, 1.4% hits. AID 602449;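 active = inhibition of 50% or more, scaled per plate between neutral and stimulator controls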;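 also: 0% = DMSO wells given calcium and 100% = 1 mM EGTA wells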
# SENP1 FRET inh: SENP1 (human) catalytic domain inhibition. Q9P0U3. recombinant SENP1 catalytic domain, CyPet-SUMO1-YPet FRET cleavage. inhibition, % at 10 µM. 360,000 compounds, 0.21% hits. AID 624204;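 active = inhibition at least 30% at 10 µM, raw YFP signal under a set limit, fluorescence ratio 0.5 to 1.5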;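 also: 0% = enzyme with DMSO and 100% = no enzyme wells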
# Target sequence (Q9P0U3 419-644 limits assumed): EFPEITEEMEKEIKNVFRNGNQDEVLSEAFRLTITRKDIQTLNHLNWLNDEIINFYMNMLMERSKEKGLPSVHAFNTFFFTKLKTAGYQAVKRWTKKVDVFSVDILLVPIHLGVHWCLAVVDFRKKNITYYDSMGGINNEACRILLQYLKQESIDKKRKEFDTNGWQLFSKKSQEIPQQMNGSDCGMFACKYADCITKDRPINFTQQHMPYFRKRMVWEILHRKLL
#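 Material – human SENP1 catalytic domain · Input – SENP1 enzyme, 20 pM final · Compound dosing – single concentration of 10 µM compound, 0.5% DMSO final · Timing – enzyme reaction for 50 min at room temperature, dark · Measured by – FRET fluorescence in CFP and YFP emission channels · Control set – no-enzyme wells low, DMSO-plus-enzyme wells high control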
# GRIN3A LBD mod: modulators (binders) of human NR3A ligand-binding domain; AID 1259313; NR3A LBD differential scanning fluorimetry, Tm shift; 0% = protein alone, 100% = glycine-bound protein; 340,000 compounds, 2.5% hits; Tm shift relative to glycine control, % at 25 µM;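 active = melting temperature shift of at least 10% of the positive control shift, at one fixed dose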
# EBI2 antag: antagonists of human EBI2 receptor; EBI2 beta-arrestin recruitment, luminescence, 7a,25-OHC stimulated; P32249; inhibition, % at 5 µM; 360,000 compounds, 0.81% hits; in the data active = inhibition above about 38%;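 also: enzyme fragment complementation signal reports receptor beta-arrestin coupling in cells; 0% = agonist plus DMSO wells and 100% = wells without agonist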
# Target sequence (P32249 whole entry, looked up, the tested form may be a part): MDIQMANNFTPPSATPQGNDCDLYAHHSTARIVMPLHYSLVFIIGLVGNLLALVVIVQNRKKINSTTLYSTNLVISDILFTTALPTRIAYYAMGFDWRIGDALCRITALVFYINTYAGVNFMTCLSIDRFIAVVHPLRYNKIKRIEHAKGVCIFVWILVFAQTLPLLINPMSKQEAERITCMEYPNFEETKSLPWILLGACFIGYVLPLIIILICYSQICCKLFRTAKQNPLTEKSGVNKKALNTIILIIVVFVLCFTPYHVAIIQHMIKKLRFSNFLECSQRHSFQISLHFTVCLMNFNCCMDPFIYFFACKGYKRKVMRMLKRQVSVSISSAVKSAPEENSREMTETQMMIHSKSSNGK
# MPTP counter: Rhodamine 123 counter-screen of mitochondrial pore hits. shares compounds with MPTP inh. isolated mitochondria, membrane potential, Rhodamine 123 fluorescence. inhibition, % at 10 µM. 5,000 compounds, 78% hits; in the data active = inhibition above about 22%;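 also: 0% = DMSO vehicle and 100% = positive control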
# MPTP swell DR: MPTP inhibition, dose response swelling confirmation | IC50, µM | shares compounds with MPTP inh | isolated mitochondria swelling, absorbance | 780 compounds, 58% hits | AID 651561; in the data active = IC50 below about 20 µM
# MPTP cs DR: MPTP inhibitor counter-screen activity, dose response; 780 compounds, 49% hits; shares compounds with MPTP inh; isolated mitochondria counterscreen, fluorescence read-out; IC50, µM; in the data active = IC50 below about 80 µM
# * = called active by the depositor; i = inactive; nt = no result given. Compounds with a hit are over-represented: about 4.4% of the library has one in this group of screens.
SMILES,MPTP inh,SENP1 FRET inh,GRIN3A LBD mod,EBI2 antag,MPTP counter,others
C=CCN1C(=O)C2C3CC(=O)C(c4ccccc43)C2C1=O (stereo not drawn),-1,0,1,4,nt,
COc1ccc(C(C[N+](=O)[O-])c2c(C)[nH]n(-c3ccccc3)c2=O)cc1 (stereo not drawn),-1,3,0,-25,nt,
Cc1ccc(S(=O)(=O)Nc2ccccc2C(=O)Nc2nc(-c3ccc(F)cc3)cs2)cc1,70*,-11,31*,-8,14,
N=C1/C(=C/c2ccc(-c3cccc(C(=O)O)c3)o2)C(=O)N=C2SC=C(c3ccccc3)N12,3,-23,2,1,nt,
CCC(C)(C)NC(=O)C(c1ccc(F)cc1)N(Cc1ccccc1)C(=O)c1cnccn1 (stereo not drawn),-2,2,-2,11,nt,
CCCCOc1ccc(Br)cc1CSC(=N)N,83*,1,-4,-5,108*,
O=C(Nc1cccc(Cl)c1)ON1CCCCC1,5,2,nt,1,nt,
COC(=O)c1c(NC(=O)C2CCCCC2)sc2c1CC(C)(C)NC2(C)C,67*,0,1,-12,-10,MPTP swell DR=6.2*;MPTP cs DR=>80
COc1ccc(C(CNC(=O)COc2cc(C)c(Cl)c(C)c2)N2CCCCC2)cc1 (stereo not drawn),0,8,-1,9,nt,
CN1CCc2c(OCC(=O)N3CCC(Cc4ccccc4)CC3)cccc2C1=O,82*,-3,-2,-9,49*,
O=c1c2ccccc2c(-c2cccc(C(F)(F)F)c2)nn1-c1ccccc1,2,0,1,-16,nt,
COc1ccccc1CNc1ncnc2sccc12,52*,-3,-1,-4,76*,
Cc1ccc(Cn2cc(/C=N/Nc3ccc([N+](=O)[O-])cn3)c3ccccc32)cc1,23,-23,4,17,nt,
CC1CCCN(CCCNC(=O)C2CCC(CNS(=O)(=O)c3cccc4nsnc34)CC2)C1 (stereo not drawn),1,3,-3,-10,nt,
CCc1ccc(OC(C)C(=O)Nc2ccccc2C(=O)N2CCOCC2)cc1 (stereo not drawn),0,1,7,6,nt,
Cc1ccc(CNC(=S)NC2CCC(C(C)(C)C)CC2)cc1 (stereo not drawn),51*,0,5,6,106*,
CCc1ccc(S(=O)(=O)NCCc2csc(-c3ccccc3)n2)s1,69*,-1,-11,-13,81*,
Cc1cc(Cl)ccc1NC(=S)NCCCO,-1,0,-3,-5,nt,
O=C(N/N=C/C(Br)=C/c1ccccc1)c1cnccn1,0,1,-1,4,nt,
Cc1ccsc1C(=O)OCC(=O)NCc1cccs1,0,-1,nt,-10,nt,
Cc1c(CC(Cl)(Cl)Cl)c2c(n1O)CC(C)(C)CC2=O,72*,0,-4,-9,47*,
O=C1/C(=C/c2ccc(O)c(O)c2)SC(=S)N1Nc1ccccc1,101*,36*,16*,6,56*,
COC(=O)C1=C(C)N(Cc2ccccc2)C(=NCC(C)C)N[C@H]1c1cccc(C(F)(F)F)c1,86*,-3,0,-14,-2,
CCN1/C(=C/C(C)=C/c2sc3ccccc3[n+]2CC)Sc2ccccc21,199*,-32,-14,30,68*,
CCOC(=O)c1ccc(NC(=O)c2nc[nH]c2C(=O)NC)cc1,1,1,0,-9,nt,
SMILES,MPTP inh,SENP1 FRET inh,GRIN3A LBD mod,EBI2 antag,MPTP counter,others
Cc1ccc(C(=O)N2CCCCC2)cc1S(=O)(=O)N1CCCCCC1,1,-1,0,1,nt,
Cc1cc(N/N=C/c2ccc(Cl)cc2Cl)nc(NCc2ccccc2)n1,15,0,-1,30,nt,
COc1ccc(-c2nc(C)sc2CC(=O)O)cc1OC,-1,3,-1,-5,nt,
CCOC(=O)c1cccc(OCC(O)CNCCOc2ccccc2F)c1 (stereo not drawn),74*,-1,-3,-8,-12,MPTP swell DR=8.9*;MPTP cs DR=>80
O=c1c2ccccc2nc(N/N=C/c2c(O)ccc3ccccc23)n1O,52*,-7,12*,-15,-19,
N/C(=N\S(=O)(=O)c1cc(C(F)(F)F)cc(C(F)(F)F)c1)c1ccc(Cl)cc1,83*,1,19*,-5,88*,
Cc1n[nH]c(=O)c2c(NC(=O)CSc3nn(-c4ccc(F)cc4)c(=S)s3)oc(C)c12,87*,-8,1,5,84*,
CN1CCN(c2ccc(NC(=O)c3ccc(Br)o3)cc2)CC1,-2,-2,-1,-3,nt,
O=C(Cc1ccc(NC2=NC3CS(=O)(=O)CC3S2)cc1)NCc1ccccc1 (stereo not drawn),-3,0,-1,-5,nt,
Cc1sc(NC(=O)c2ccco2)c(C(c2ccc(F)cc2)N2CCN(C)CC2)c1C (stereo not drawn),82*,1,-1,-6,-23,
COc1ccc(NC(=O)NCCCN2CCN(c3cc(C)ccc3C)CC2)cc1,82*,3,2,3,-4,MPTP swell DR=15*;MPTP cs DR=39*
COc1cc(NC(=O)NCCN2CCN(c3ccc(Cl)cc3)CC2)ccc1C,70*,3,-11,11,-6,MPTP swell DR=>100;MPTP cs DR=73*
O=C1c2ccccc2C(=O)N1c1ccc(Cc2ccncc2)cc1,54*,1,0,-19,16,MPTP swell DR=i;MPTP cs DR=27*
COc1ccc2c(c1)N(C[C@H](C)CN(C)C)c1ccccc1S2,67*,2,3,-1,-16,MPTP swell DR=8.8*;MPTP cs DR=>80
CC(C(=O)Nc1ccc(N(C)C)cc1)N1C(=O)c2ccccc2S1(=O)=O (stereo not drawn),0,2,2,-5,nt,
COc1ccc(Nc2nc(-c3c(C)nc4ncccn34)cs2)cc1,7,5,-4,25,nt,
COc1cc(-c2nc(-c3ccccc3)c(-c3cccs3)[nH]2)cc(OC)c1O,4,-1,0,17,nt,
CC[C@@H]1C/C=C\Cc2ccccc2[C@H](C(=O)C[C@@H](O)CC(C)=O)OC1=O,1,2,-5,-8,nt,
COc1cc(OC)c(NS(=O)(=O)c2ccc3c(c2)NC(=O)CO3)cc1Cl,-1,3,-2,-8,nt,
O=S(=O)(Nc1nc2ccccc2nc1N1CCN(c2ccccc2F)CC1)c1ccc(Cl)cc1,79*,-6,21*,5,88*,
Cc1cc(NC(=O)CCC(=O)N(Cc2cccnc2)C(C(=O)NC(C)(C)C)c2ccccc2Cl)no1 (stereo not drawn),0,-2,0,4,nt,
Cc1cc(Cl)n2c(nc3cc(F)c(F)cc32)c1C#N,95*,-32,-2,-5,91*,
CC1CN(Cc2nc3c(c(=O)[nH]c(=O)n3C)n2CCCc2ccccc2)CC(C)O1 (stereo not drawn),-1,1,1,8,nt,
O=C(N/N=C\c1ccc(Sc2ccccn2)o1)c1cccc(F)c1,-2,0,-5,-2,nt,
COc1c(C)cc(C(=O)C2CCCN(C(=O)/C=C/c3ccccn3)C2)cc1C (stereo not drawn),1,0,1,-1,nt,
